TAAR1 ag – human TAAR1 agonism | Q96RJ0 | CHO RD-HGA16 TAAR1, Fluo-8 calcium fluorescence; vehicle wells 0%, saturating PEA agonist 100% | activation, % at 3 µM | hit rate 0.99% among 360,000 | AID 624467;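 active means activation above the mean activation of all test compounds in the run plus 3 SD, cut at about 38% in these data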
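test system = CHO RD-HGA16 cells carrying human TAAR1 plus Gα16 | schedule = 17-24 h seeding, 75 min 37 °C dye, 30 min RT | compound dosing = 3 µM single concentration | control set = DMSO and PEA EC100 | replicates = n 1 | signal = Fluo-8 fluorescence, 5 s baseline then 140 s kinetic read | measure = percent activation vs PEA EC100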
GPR7 antag – human neuropeptides B/W receptor 1 antagonism. P48145. GPR7-expressing cells, fluorescence antagonist assay. inhibition, % at 4.4 µM. hit rate 1.1% among 290,000; in the data active means inhibition above about 16%, passing the limit was not always enough;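 further: cells stimulated with the agonist NPW; 0% = agonist with vehicle and 100% = vehicle without agonist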
Target sequence (P48145 whole entry, looked up): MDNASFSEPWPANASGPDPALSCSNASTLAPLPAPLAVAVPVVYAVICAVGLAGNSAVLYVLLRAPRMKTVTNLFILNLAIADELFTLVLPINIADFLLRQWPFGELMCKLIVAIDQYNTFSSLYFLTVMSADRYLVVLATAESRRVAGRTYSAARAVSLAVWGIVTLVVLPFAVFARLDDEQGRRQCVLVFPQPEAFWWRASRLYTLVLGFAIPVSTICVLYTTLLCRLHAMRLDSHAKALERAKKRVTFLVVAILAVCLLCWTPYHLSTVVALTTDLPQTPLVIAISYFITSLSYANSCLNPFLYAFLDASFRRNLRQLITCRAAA
OX1R antag-1 – antagonists of human orexin 1 receptor (OX1R) | hit rate 1.8% among 330,000 | OX1R-expressing cells, FRET antagonist read-out | inhibition, % at 6.6 µM | O43613; in the data active means inhibition mostly above about 38%, no sharp cut-off; inactive means mostly below about 40%;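 further: 0% = agonist challenge alone and 100% = reference antagonist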
Target sequence (O43613 whole entry, looked up): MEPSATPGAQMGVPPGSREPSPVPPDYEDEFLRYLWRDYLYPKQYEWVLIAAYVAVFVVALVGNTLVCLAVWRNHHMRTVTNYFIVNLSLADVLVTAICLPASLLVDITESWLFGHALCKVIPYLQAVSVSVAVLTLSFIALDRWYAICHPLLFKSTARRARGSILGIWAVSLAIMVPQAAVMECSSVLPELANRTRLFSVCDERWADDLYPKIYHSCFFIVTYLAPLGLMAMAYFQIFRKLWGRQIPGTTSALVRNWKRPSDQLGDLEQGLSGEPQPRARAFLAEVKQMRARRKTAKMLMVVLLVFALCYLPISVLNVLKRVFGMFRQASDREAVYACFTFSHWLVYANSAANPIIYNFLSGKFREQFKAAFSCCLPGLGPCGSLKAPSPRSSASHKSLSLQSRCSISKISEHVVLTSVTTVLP
CHO parental Ca – signal in parental CHO cells, OX1R antagonist counter-screen; parental CHO-K1, ATP-induced calcium, Fluo-8 fluorescence; inhibition, % at 5.6 µM; hit rate 0.63% among 330,000;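 active means inhibition above that plate's mean sample inhibition plus 3 SD, cut at about 26% in these data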;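 further: 0% = ATP-challenged DMSO wells and 100% = DMSO wells without ATP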
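Assay system: parental CHO cells; Read-out basis: percent inhibition of ATP-evoked calcium rise, normalized to controls; Benchmarks: ATP and no-ATP DMSO wells; Compound dosing: single nominal dose of 5.6 µM per compound; Signal: Fluo-8 calcium dye fluorescence; Also added: ATP as calcium-mobilizing challenge; Repeats: singlicate.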
TAAR1 antag – human TAAR1 antagonism | AID 624466 | CHO RD-HGA16 TAAR1, Fluo-8 calcium fluorescence, antagonist | inhibition, % at 3 µM | hit rate 1.5% among 360,000 | Q96RJ0;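 active means inhibition above a per-plate cutoff, the mean inhibition of test compounds on that plate plus 3 SD, cut at about 49% in these data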;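 further: 0% = DMSO plus EC80 beta-PEA response and 100% = DMSO alone without agonist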
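Test system – hTAAR1-expressing CHO RD-HGA16 cells, Gα16-coupled · Also added – β-PEA at EC80 concentration, post-compound challenge · Compound – 3 µM, single point · Incubation – dye loading 75 min at 37 °C, then 30 min room temperature · Measured by – Fluo-8 intracellular calcium dye fluorescence, real-time kinetic reads · Benchmarks – vehicle and agonist controls · Replicates – singlicate, one well per test compound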
OX1R antag-2 – antagonists of human orexin 1 receptor | inhibition, % at 5 µM | hit rate 0.43% among 330,000 | AID 434989 | CHO/OX1R cells, Fluo-8 calcium fluorescence, orexin A | O43613;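 active means inhibition above its plate's threshold, mean inhibition of all tested compounds on the plate plus 3 SD, cut at about 37% in these data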;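 further: 0% = orexin A challenge wells and 100% = SB-334867-A antagonist wells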
TAAR1 nonsel count – nonselective antagonism, TAAR1 counter-screen | shares compounds with TAAR1 antag | counterscreen cell line, calcium fluorescence, antagonist mode | inhibition, % at 3 µM | hit rate 77% among 2,400; in the data active means inhibition above about 22%;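 further: CHO-Ga16 host cells stimulated with ATP at an EC80 level; 0% = agonist EC80 plus vehicle and 100% = vehicle without agonist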
TAAR1 antag conf – human TAAR1 antagonism, confirmed; shares compounds with TAAR1 antag; TAAR1-expressing cells, fluorescence antagonist read-out; inhibition, % at 3 µM; hit rate 40% among 2,400; AID 651785; in the data active means inhibition above about 49%;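 further: CHO-Ga16 host cells challenged with agonist PEA near its EC80; 0% = agonist at EC80 plus vehicle and 100% = vehicle with no agonist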
Ga16 ag counter – nonselective Ga16 agonism, counter-screen; shares compounds with TAAR1 antag; Ga16-expressing cells, calcium fluorescence, agonist counterscreen; activation, % at 3 µM; hit rate 18% among 2,400; AID 651953; in the data active means activation above about 12%;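 further: 0% = vehicle wells and 100% = saturating stimulus response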
TAAR1 ag counter – TAAR1 agonism, antagonist counter-screen | activation, % at 3 µM | hTAAR1 cell line, fluorescence activation, agonist mode | hit rate 2% among 2,400 | AID 651955 | shares compounds with TAAR1 antag; in the data active means activation above about 37%;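 further: CHO cells stably expressing TAAR1 with calcium dye readout; 0% = DMSO vehicle and 100% = full agonist response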
* = called active by the depositor; . = no result given. Sampled rows, rich in hits. Any-hit rate of the full collection: about 4.5%.

SMILES	TAAR1 ag	GPR7 antag	OX1R antag-1	CHO parental Ca	TAAR1 antag	OX1R antag-2	TAAR1 nonsel count	TAAR1 antag conf	Ga16 ag counter	TAAR1 ag counter
CC1CCCCC12NC(=O)N(CC(=O)OCC(=O)Nc1ccc(F)cc1[N+](=O)[O-])C2=O (stereo not drawn)	21	.	19	-9	76*	3	32*	53*	10	14
C=CCNC(=O)C1CC2Cn3c(nc4cc(C)c(C)cc43)C2N1C (stereo not drawn)	-2	.	-1	-2	7	-11	.	.	.	.
COc1ccc(C(=O)c2[nH]c(N)c(C(=O)c3c[nH]c4ccccc34)c2-c2ccc(F)c(OC)c2)cc1	8	.	.	.	15	.	.	.	.	.
COc1cccc(/C=C2\SC(=S)N(CCCC(=O)N3CCCCC3CCO)C2=O)c1 (stereo not drawn)	7	-18	1	-39	55*	-31	29*	28	12*	7
COc1ccc(N(C(=O)c2snc(C(N)=O)c2N)C(C(=O)NCc2ccccc2)c2ccc(O)cc2)cc1OC (stereo not drawn)	0	-1	.	.	-12	.	.	.	.	.
CC(=O)OC(C=C(C)C)C/C(C)=C/COc1c2ccoc2cc2oc(=O)ccc12 (stereo not drawn)	3	.	.	.	70*	.	28*	54*	9	25
Cc1cccc(-c2cc(C(=O)Nc3c(C)n(C)n(-c4ccccc4)c3=O)c3ccccc3n2)c1	9	-11	34	-10	70*	-32	31*	47	7	6
O=C(N/N=C/c1cccc(OC(=O)c2cccc(Br)c2)c1)c1ccncc1	13	-5	6	-19	58*	-13	26*	48	15*	27
O=C(Nc1nccs1)c1cc(-c2ccccc2)nc2ccccc12	12	-3	22	-21	66*	6	28*	54*	6	2
CC1=NN(c2nc(N)nc(/C(C#N)=C/c3ccc([N+](=O)[O-])o3)n2)C(C)(C)C1	22	.	.	.	59*	.	57*	66*	23*	28
CC(=O)c1cccc(NC(=O)C2CC(=O)N(Cc3ccccc3)C2)c1 (stereo not drawn)	1	-10	8	8	8	-18	.	.	.	.
CNC(=O)c1cccc(NC(=O)c2ccccc2OCc2ccccc2)c1	22	-9	18	-10	54*	16	21	37	6	16
COC(=O)C1=C(C)N(Cc2ccc(C(F)(F)F)cc2)C(=NCc2ccccc2)NC1c1ccccc1 (stereo not drawn)	34	.	.	.	51*	.	36*	32	18*	36
C=CCN1C[C@H](COC(=O)c2cccc(C)c2)Oc2cccc(F)c2S1(=O)=O	1	.	.	.	49*	.	38*	50*	7	6
COc1ccc(CC(N)c2csc(Nc3ncccn3)n2)cc1 (stereo not drawn)	2	.	.	.	0	.	.	.	.	.
Cc1ccccc1NC(=O)CCN1CCc2ccccc2C1	3	-1	-2	-24	104*	-28	-6	0	5	9
O=C(Nc1cccc(/C=C/c2nc3ccccc3c(=O)[nH]2)c1)c1ccccc1Cl	10	-14	31	-10	68*	-24	30*	48	12*	5
Cc1ccc(C)c(CN2CCCN(C(=O)Cn3ncc4c3-c3ccccc3OC4)C2)c1	6	13	56*	-16	59*	3	23*	46	12*	12
Cc1nn2c(C)c(C(=O)Nc3ccccc3)cnc2c1C#N	13	-3	26	-5	53*	-24	20	35	9	8
Cc1ccc(-n2nnnc2CNC(=O)c2ccc([N+](=O)[O-])o2)cc1C	0	.	29	2	7	8	.	.	.	.
COc1cc(NC(=O)c2csc(-c3ccncc3)n2)cc(C(=O)Nc2cccc(C(F)(F)F)c2)c1	9	.	27	-17	74*	-21	35*	55*	6	5
O=C(O)CCC(=O)c1ccc2c(c1)OCCO2	-1	-5	4	-2	4	-8	.	.	.	.
COc1cccc(NC(=O)CN(C)C(=O)c2ccccc2OCC(=O)Nc2cccc(C(F)(F)F)c2)c1	15	.	41	-21	48	-11	.	.	.	.
CCc1ccc(-c2nc(CN3CCC(C(=O)N4CCN(c5ccccn5)CC4)CC3)c(C)o2)cc1	13	-5	2	-16	-16	-28	.	.	.	.
COc1ccccc1N1CCN(C(=O)CCCn2c(=S)[nH]c3ccccc3c2=O)CC1	8	.	.	.	65*	.	19	36	7	10
SMILES	TAAR1 ag	GPR7 antag	OX1R antag-1	CHO parental Ca	TAAR1 antag	OX1R antag-2	TAAR1 nonsel count	TAAR1 antag conf	Ga16 ag counter	TAAR1 ag counter
O=C(Nc1nc(-c2ccc3ccccc3c2)cs1)C1CCN(S(=O)(=O)c2cccs2)CC1	0	8	15	-11	104*	-15	15	3	3	4
Oc1ccc(C[C@H]2CNCCN2CCCCC2CCCCC2)cc1	34	.	8	21	13	5	.	.	.	.
C[C@H]1CNC(=O)c2c(C(=O)Nc3ccc(CNC(=O)OC(C)(C)C)cc3)ncn21	14	.	.	.	55*	.	34*	46	9	5
CCN=C1SC(C(=O)Nc2ccc(Cl)c(Cl)c2)CC(=O)N1CC (stereo not drawn)	28	-5	10	-2	80*	-5	44*	66*	13*	15
CCOc1ccc(S(=O)(=O)c2ccc(C)cc2)c2c1no[n+]2[O-]	9	.	.	.	13	.	.	.	.	.
O=C(CC1CCCC1)N[C@H](C(=O)N1CCC[C@H]1C(=O)NC1CCCC1)c1ccccc1	0	.	.	.	-8	.	.	.	.	.
COC(=O)c1cc2c([nH]c1=O)CCCC2=O	1	.	.	.	-12	.	.	.	.	.
O=C(Nc1cccnc1)Nc1cc(Cl)cc(Cl)c1	12	9	26	2	18	-4	.	.	.	.
Cc1nc2scc(-c3ccccc3)c2c(=O)n1N=C1C=CC(=O)C=C1	10	6	.	.	62*	.	56*	54*	9	7
O=C(OCc1cn([C@H]2CN(CC3CCCCC3)[C@@H](c3ccccc3)C[C@@H]2O)nn1)c1ccccc1	2	.	.	.	-17	.	.	.	.	.
